Assays:
Homo sapiens [1] = species on record: Homo sapiens; assay: (§1) Concentration of peptide resulting in 50% inhibition of C5a (100 nM) causing the release of MPO from polymorphonuclear leukocytes; format: functional, organism-based
How it was run: (§2)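 Freshly isolated human PMNs primed with cytochalasin B (10 µg/mL, 10 min, 37 °C). Cells (4 × 10⁶/mL) preincubated 10 min at 37 °C with peptide in Hank's balanced salt solution with 0.1% gelatin. Challenged with C5a (100 nM) for 10 min. Myeloperoxidase read-out: pH 6.8 phosphate buffer, dimethoxybenzidine/H₂O₂, stopped at 20 min with sodium azide. A450 corrected for no-peptide controls.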

Homo sapiens [2] = species on record: Homo sapiens; assay: as §1; format: functional, organism-based; how it was run: as §2; remark: listed apart in the source
[3] = target: T1, C5a anaphylatoxin chemotactic receptor 1 (Homo sapiens, UniProt P21730); assay: (§3) Inhibition of binding of [125I]C5a to human polymorphonuclear leukocyte C5a receptor
T1 sequence (P21730 whole entry): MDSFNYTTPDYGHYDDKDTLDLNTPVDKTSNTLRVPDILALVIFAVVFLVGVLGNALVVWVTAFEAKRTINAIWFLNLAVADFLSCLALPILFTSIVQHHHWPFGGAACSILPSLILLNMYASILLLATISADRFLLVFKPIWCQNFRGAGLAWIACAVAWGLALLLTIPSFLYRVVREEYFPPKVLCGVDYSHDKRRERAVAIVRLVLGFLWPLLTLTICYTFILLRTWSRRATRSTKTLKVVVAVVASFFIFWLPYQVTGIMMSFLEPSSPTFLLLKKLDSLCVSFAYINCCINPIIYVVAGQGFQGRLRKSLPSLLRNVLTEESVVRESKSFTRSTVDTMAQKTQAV
How it was run: (§4)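 Competition binding on fresh human PMNs (0.2 × 10⁶) with [¹²⁵I]C5a (~50 pM). Buffer: 50 mM HEPES, 1 mM CaCl₂, 5 mM MgCl₂, 0.5% BSA, 0.1% bacitracin, 100 μM PMSF. Incubated 60 min at 4 °C, then filtered, washed and γ-counted. Nonspecific binding defined with 1 mM peptide or 100 nM C5a.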

[4] = target: T1, C5a anaphylatoxin chemotactic receptor 1; assay: as §3; how it was run: as §4; remark: listed apart in the source
[5] = target: T1, C5a anaphylatoxin chemotactic receptor 1; assay: (§5) Inhibition of binding of [125I]C5a to human polymorphonuclear leukocyte(PMN) C5a anaphylatoxin chemotactic receptor
How it was run: (§6)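 Competition binding on freshly isolated whole human PMNs (0.2 × 10⁶/well) against ~50 pM [125I]C5a, with unlabeled peptide or recombinant human C5a as competitor. Buffer: 50 mM HEPES, 1 mM CaCl2, 5 mM MgCl2, 0.5% BSA, 0.1% bacitracin, 100 μM PMSF. Incubated 60 min at 4 °C, then filtered, washed once and gamma-counted. Nonspecific binding set with 1 mM peptide or 100 nM C5a.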

[6] = target: T1, C5a anaphylatoxin chemotactic receptor 1; assay: as §5; how it was run: as §6; remark: listed apart in the source

SMILES: NCCCC[C@H](NC(=O)[C@@H](N)Cc1ccccc1)C(=O)N[C@@H](Cc1ccccc1)C(=O)N[C@@H](CCCCN)C(=O)N1CCC[C@H]1C(=O)N[C@H](CC1CCCCC1)C(=O)N[C@@H](Cc1c[nH]c2ccccc12)C(=O)N[C@H](CCCN=C(N)N)C(=O)O
- IC50 (Homo sapiens [1]): 0.5 µM
- IC50 (Homo sapiens [2]): 0.501 µM
- IC50 [3]: 4.6 µM
- IC50 [4]: 4.57 µM

SMILES: CC(C)[C@H](NC(=O)[C@H](CO)NC(=O)[C@H](Cc1c[nH]cn1)NC(=O)[C@H](CCCCN)NC(=O)[C@H](Cc1ccc(O)cc1)NC(=O)[C@@H](N)CCCCN)C(=O)N[C@H](C(=O)N[C@@H](CCCCN)C(=O)N[C@@H](CCCCN)C(=O)NCCCCC(=O)NCC(=O)NCC(=O)NCC(=O)NCC(=O)N[C@@H](Cc1ccccc1)C(=O)N[C@@H](CCCCN)C(=O)N1CCC[C@H]1C(=O)N[C@H](CC1CCCCC1)C(=O)N[C@@H](Cc1c[nH]c2ccccc12)C(=O)N[C@H](CCCNC(=N)N)C(=O)O)C(C)C
- IC50 (Homo sapiens [1]): 0.07 µM
- IC50 (Homo sapiens [2]): 0.0724 µM
- IC50 [3]: 0.2 µM
- IC50 [4]: > 0.174 µM

SMILES: CC(C)[C@H](NC(=O)[C@H](CO)NC(=O)[C@H](Cc1c[nH]cn1)NC(=O)[C@H](CCCCN)NC(=O)[C@H](Cc1ccc(O)cc1)NC(=O)[C@@H](N)CCCCN)C(=O)N[C@H](C(=O)N[C@@H](CCCCN)C(=O)N[C@@H](CCCCN)C(=O)NCCCCC(=O)N[C@@H](Cc1ccccc1)C(=O)N[C@@H](CCCCN)C(=O)N1CCC[C@H]1C(=O)N[C@H](CC1CCCCC1)C(=O)N[C@@H](Cc1c[nH]c2ccccc12)C(=O)N[C@H](CCCN=C(N)N)C(=O)O)C(C)C
- IC50 (Homo sapiens [1]): 0.2 µM
- IC50 (Homo sapiens [2]): 0.245 µM
- IC50 [3]: 1.2 µM
- IC50 [4]: 1.23 µM

SMILES: CN1C(=O)[C@@H](CCCN=C(N)N)NC(=O)[C@H](Cc2c[nH]c3ccccc23)NC(=O)[C@@H](CC2CCCCC2)NC(=O)[C@@H]2CCCN2C(=O)[C@H](Cc2c[nH]c3ccccc23)NC(=O)[C@@H]1Cc1ccccc1
- IC50 (Homo sapiens [1]): 2.1 µM
- IC50 (Homo sapiens [2]): 1.51 µM
- IC50 [3]: 3 µM
- IC50 [4]: 2.95 µM

SMILES: N=C(N)NCCC[C@H]1NC(=O)[C@H](Cc2c[nH]c3ccccc23)NC(=O)[C@@H](CC2CCCCC2)NC(=O)[C@@H]2CCCN2C(=O)[C@H](Cc2c[nH]c3ccccc23)NC(=O)[C@H](Cc2ccccc2)NC1=O
- IC50 [4]: > 42.7 µM

SMILES: CN[C@@H](Cc1ccccc1)C(=O)N[C@@H](CCCCN)C(=O)N1CCCC1C(=O)N[C@H](CC1CCCCC1)C(=O)N[C@@H](Cc1c[nH]c2ccccc12)C(=O)N[C@@H](CCCN=C(N)N)C(=O)O (single isomer, unassigned)
- IC50 (Homo sapiens [1]): 2 µM
- IC50 (Homo sapiens [2]): 1.95 µM

SMILES: C[C@H](NC(=O)[C@@H](N)Cc1ccccc1)C(=O)N1CCCC1C(=O)N[C@H](CC1CCCCC1)C(=O)N[C@@H](Cc1c[nH]c2ccccc12)C(=O)N[C@H](CCCN=C(N)N)C(=O)O (single isomer, unassigned)
- IC50 (Homo sapiens [1]): 3.7 µM
- IC50 (Homo sapiens [2]): 3.63 µM
- IC50 [3]: 9 µM
- IC50 [4]: 9.12 µM

SMILES: CC(=O)N[C@@H](Cc1ccccc1)C(=O)N[C@@H](CCCCN)C(=O)N1CCCC1C(=O)N[C@H](CC1CCCCC1)C(=O)N[C@@H](Cc1c[nH]c2ccccc12)C(=O)N[C@H](CCCN=C(N)N)C(=O)O (single isomer, unassigned)
- IC50 [3]: 4.8 µM
- IC50 [4]: 4.79 µM

SMILES: C[C@H](N)C(=O)N[C@@H](CCCCN)C(=O)N1CCCC1C(=O)N[C@H](CC1CCCCC1)C(=O)N[C@@H](Cc1c[nH]c2ccccc12)C(=O)N[C@H](CCCN=C(N)N)C(=O)O (single isomer, unassigned)
- IC50 [3]: > 1000 µM
- IC50 [4]: > 1000 µM

SMILES: CCCC[C@H](NC(=O)[C@H](Cc1ccccc1)NC(C)=O)C(=O)N1CCCC1C(=O)N[C@H](CC1CCCCC1)C(=O)N[C@@H](Cc1c[nH]c2ccccc12)C(=O)N[C@H](CCCN=C(N)N)C(=O)O (single isomer, unassigned)
- IC50 (Homo sapiens [1]): 1.4 µM
- IC50 (Homo sapiens [2]): 1.41 µM
- IC50 [3]: 3.6 µM
- IC50 [4]: 3.55 µM

SMILES: NC(N)=NCCC[C@@H](NC(=O)[C@H](Cc1c[nH]c2ccccc12)NC(=O)[C@@H](CC1CCCCC1)NC(=O)C1CCCN1C(=O)[C@H](Cc1c[nH]c2ccccc12)NC(=O)[C@@H](N)Cc1ccccc1)C(=O)O (single isomer, unassigned)
- IC50 (Homo sapiens [1]): 0.3 µM
- IC50 [5]: 5.9 µM
- IC50 (Homo sapiens [2]): 0.316 µM
- IC50 [6]: 5.89 µM

SMILES: CN[C@@H](Cc1ccccc1)C(=O)N[C@@H](CCCCN)C(=O)N1CCCC1C(=O)N[C@H](CC1CCCCC1)C(=O)N[C@@H](Cc1c[nH]c2ccccc12)C(=O)N[C@H](CCCN=C(N)N)C(=O)O (single isomer, unassigned)
- IC50 (Homo sapiens [1]): 0.1 µM
- IC50 (Homo sapiens [2]): 0.107 µM

SMILES: NCCCC[C@H](NC(=O)[C@H](Cc1ccccc1)NC(=O)[C@@H](N)CCCCN)C(=O)N1CCCC1C(=O)N[C@H](CC1CCCCC1)C(=O)N[C@@H](Cc1c[nH]c2ccccc12)C(=O)N[C@H](CCCN=C(N)N)C(=O)O (single isomer, unassigned)
- IC50 (Homo sapiens [1]): 0.3 µM
- IC50 (Homo sapiens [2]): 0.269 µM
- IC50 [3]: 2.6 µM
- IC50 [4]: 2.63 µM

SMILES: CC(=O)N[C@@H](Cc1ccccc1)C(=O)N[C@@H](CCCN)C(=O)N1CCCC1C(=O)N[C@H](CC1CCCCC1)C(=O)N[C@@H](Cc1c[nH]c2ccccc12)C(=O)N[C@H](CCCN=C(N)N)C(=O)O (single isomer, unassigned)
- IC50 (Homo sapiens [1]): 0.2 µM
- IC50 (Homo sapiens [2]): 0.191 µM
- IC50 [3]: 0.8 µM
- IC50 [4]: 0.794 µM

SMILES: NCCCC[C@H](NC(=O)[C@@H](N)Cc1ccccc1)C(=O)N1CCCC1C(=O)N[C@H](CC1CCCCC1)C(=O)N[C@@H](Cc1c[nH]c2ccccc12)C(=O)N[C@H](CCCN=C(N)N)C(=O)O (single isomer, unassigned)
- IC50 (Homo sapiens [1]): 6.8 µM
- IC50 (Homo sapiens [2]): 6.76 µM
- IC50 [3]: 2 µM
- IC50 [4]: 1.95 µM

SMILES: CC(=O)N[C@@H](Cc1ccccc1)C(=O)N[C@@H](CCCCN)C(=O)N1CCCC1C(=O)N[C@H](CC1CCCCC1)C(=O)N[C@@H](CC1c2ccccc2-c2ccccc21)C(=O)N[C@H](CCCN=C(N)N)C(=O)O (single isomer, unassigned; 16a)
- IC50 [3]: 51 µM
- IC50 [4]: > 51.3 µM

SMILES: CC(=O)N[C@@H](Cc1ccccc1)C(=O)N[C@@H](CCCCN)C(=O)N1CCCC1C(=O)N[C@H](CC1CCCCC1)C(=O)N[C@@H](CC1c2ccccc2-c2ccccc21)C(=O)N[C@H](CCCN=C(N)N)C(=O)O (single isomer, unassigned; 16b)
- IC50 [3]: 116 µM
- IC50 [4]: > 115 µM

Source: ChEMBL document CHEMBL1132227, “Low-molecular-weight peptidic and cyclic antagonists of the receptor for the complement factor C5a” (J Med Chem, 1999)
